Key:
[1] = system: MDA-MB-231 (triple negative breast cancer cell); test: In vitro cytotoxicity; assay type: cell-based, human; settings: for IC50: read-out: IC50 MDA-MB-231, 72 h, MTT, mean ± S.D (n = 6)
Outline: (§1)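 Adherent cancer cells were exposed to test compound for 72 h. The series was a 3-fold dilution starting at 100 μM.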

BT-333 (glioblastoma) = test: In vitro cytotoxicity; assay type: cell-based, human; settings: read-out: IC50 BT-333; 72 h, MTT, mean ± S.D (n = 6)
Outline: as §1

[2] = system: MRC5 (human lung fibroblast); test: Cytotoxicity in normal cells MRC5; assay type: cell-based; settings: read-out: IC50 MRC5; mean ± S.D (n = 6)
[3] = Solution stability in DMEM; assay type: physicochemical; settings: 48 h, reading at λ = 260 nm
MDA-MB-231 cancer cells = test: Whole cellular uptake of Au; assay type: cell-based, human; settings: 10 μM for 18 h, GFAAS
Outline: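 Adherent MDA-MB-231 cells were incubated with the test compound at 10 μM for 18 h. Whole-cell gold content was then measured by graphite furnace AAS. Data are mean ± s.e.m. (n = 3), compared by ordinary one-way ANOVA.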

[4] = system: mitochondria of MDA-MB-231 cancer cells; test: Mitochondria uptake of Au; assay type: cell-based, human; settings: 10 μM for 18 h, 20 million cells, GFAAS, n = 2
Outline: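 MDA-MB-231 cells (20 million) were treated with test compound at 10 μM for 18 h. Standard fractionation then gave pure mitochondria, and gold content was measured by GFAAS. Data are mean ± s.e.m. (n = 2), compared by ordinary one-way ANOVA.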

MDA-MB-231 cells [5] = test: Mitochondria membrane potential determination using TMRE dye; assay type: cell-based, human; settings: for effect on mitochondria membrane potential (TMRE fluorescence): 5 and 10 μM for 2 hours
MDA-MB-231 cells [6] = test: Intracellular ROS determination; assay type: cell-based, human; settings: 10 μM, 90 minutes, DCF-DA, FACS
Outline: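 MDA-MB-231 cells were exposed to the test compound at 5 and 10 μM. The text gives 90 min of exposure, and the figure legend gives 2 h. Cells were then stained with 2′,7′-dichlorodihydrofluorescein diacetate, and intracellular fluorescence was read by flow cytometry at 488 nm. Groups were compared by ordinary one-way ANOVA.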

Row | Compound | IC50 [1] [nM] | IC50 (BT-333 (glioblastoma)) [nM] | IC50 [2] [nM] | solution stability in DMEM [3] | whole cell uptake (Au content) (MDA-MB-231 cancer cells) | mitochondria uptake (Au) [4] [nmol/20 million cells] | effect on mitochondria membrane potential (TMRE fluorescence) (MDA-MB-231 cells [5]) | fold more cytotoxic than Au(III) 3-PF6 counterpart (IC50) ([1]; in both cancer cell lines tested (MDA-MB-231, BT-333)) | intracellular ROS produced (MDA-MB-231 cells [6]) | decrease in TMRE fluorescence intensity (mitochondria membrane potential) (MDA-MB-231 cells [5]; 10 μM, 2 hours)
1 | [Au+].[Cl-].c1ccc(P(c2ccccc2)c2ccccc2P(c2ccccc2)c2ccccc2)cc1.c1ccc(P(c2ccccc2)c2ccccc2P(c2ccccc2)c2ccccc2)cc1 [1-BF4, bis-[1,2-bis-(diphenylphosphino)benzene]gold(I)] | 820 ± 110 | 660 ± 20 | – | – | – | – | – | – | – | –
2 | [Au+].[Cl-].c1ccc(P(c2ccccc2)c2ccccc2P(c2ccccc2)c2ccccc2)cc1.c1ccc(P(c2ccccc2)c2ccccc2P(c2ccccc2)c2ccccc2)cc1 [1-Cl, bis-[1,2-bis-(diphenylphosphino)benzene]gold(I)] | 1140 ± 120 | 410 ± 200 | 1350 ± 40 | stable in DMEM for 48 h without the formation of new adducts or reduction in peak intensity | taken up more effectively compared to 1-AuCl4 | 214.5 | did not affect the mitochondria membrane potential significantly | – | – | –
3 | [Au+].[Cl-].c1ccc(P(c2ccccc2)c2ccccc2P(c2ccccc2)c2ccccc2)cc1.c1ccc(P(c2ccccc2)c2ccccc2P(c2ccccc2)c2ccccc2)cc1 [1-PF6, bis-[1,2-bis-(diphenylphosphino)benzene]gold(I)] | 300 ± 100 | 380 ± 20 | 1910 ± 30 | – | taken up more effectively compared to 1-AuCl4 | – | – | 4–16 fold | – | –
4 | bis-[1,2-bis-(diphenylphosphino)benzene]gold(III) chloride [3-PF6] | 4920 ± 210 | 1760 ± 120 | – | – | significantly higher whole cell uptake compared to their Au(I) counterparts | – | – | – | – | –
5 | bis-[1,2-bis-(diphenylphosphino)benzene]gold(III) chloride [3-AuCl4] | 1520 ± 210 | 1380 ± 230 | 4470 ± 50 | showed solution stability for 48 h but significant reduction in peak intensity after 1 h of incubation | significantly higher whole cell uptake compared to their Au(I) counterparts | 375 | concentration dependent decrease in fluorescence intensity | – | significant difference in the ROS produced by 3-AuCl4 compared to 1-Cl | about 53%
6 | [Au+].[Cl-].c1ccc(P(c2ccccc2)c2ccccc2P(c2ccccc2)c2ccccc2)cc1.c1ccc(P(c2ccccc2)c2ccccc2P(c2ccccc2)c2ccccc2)cc1 [1-AuCl4, bis-[1,2-bis-(diphenylphosphino)benzene]gold(I)] | 1780 ± 150 | 1300 ± 40 | 930 ± 20 | – | – | – | – | – | – | –

Reference: publication PMC11650976 (Dalton Transactions (Cambridge, England : 2003), 2024)
